The compounds below were run against Metabotropic glutamate receptor 5 (Homo sapiens, UniProt P41594) (assay: Displacement of [3H]M-MPEP from mGluR5 (unknown origin) at 1 uM measured after 60 mins relative to control).
Summary of the method: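 Rat cerebrocortical membranes or membranes from A18 cells expressing human mGlu5a, incubated with [³H]M-MPEP and test compound at 1 µM in 50 mM Tris pH 7.6 with 2 mM MgCl₂ and 2 mM CaCl₂, 60 min at 25°C. Non-specific binding was taken with […]. Result is % displacement, run in duplicate or triplicate.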

Chain of Metabotropic glutamate receptor 5 (P41594 21-1212 limits assumed): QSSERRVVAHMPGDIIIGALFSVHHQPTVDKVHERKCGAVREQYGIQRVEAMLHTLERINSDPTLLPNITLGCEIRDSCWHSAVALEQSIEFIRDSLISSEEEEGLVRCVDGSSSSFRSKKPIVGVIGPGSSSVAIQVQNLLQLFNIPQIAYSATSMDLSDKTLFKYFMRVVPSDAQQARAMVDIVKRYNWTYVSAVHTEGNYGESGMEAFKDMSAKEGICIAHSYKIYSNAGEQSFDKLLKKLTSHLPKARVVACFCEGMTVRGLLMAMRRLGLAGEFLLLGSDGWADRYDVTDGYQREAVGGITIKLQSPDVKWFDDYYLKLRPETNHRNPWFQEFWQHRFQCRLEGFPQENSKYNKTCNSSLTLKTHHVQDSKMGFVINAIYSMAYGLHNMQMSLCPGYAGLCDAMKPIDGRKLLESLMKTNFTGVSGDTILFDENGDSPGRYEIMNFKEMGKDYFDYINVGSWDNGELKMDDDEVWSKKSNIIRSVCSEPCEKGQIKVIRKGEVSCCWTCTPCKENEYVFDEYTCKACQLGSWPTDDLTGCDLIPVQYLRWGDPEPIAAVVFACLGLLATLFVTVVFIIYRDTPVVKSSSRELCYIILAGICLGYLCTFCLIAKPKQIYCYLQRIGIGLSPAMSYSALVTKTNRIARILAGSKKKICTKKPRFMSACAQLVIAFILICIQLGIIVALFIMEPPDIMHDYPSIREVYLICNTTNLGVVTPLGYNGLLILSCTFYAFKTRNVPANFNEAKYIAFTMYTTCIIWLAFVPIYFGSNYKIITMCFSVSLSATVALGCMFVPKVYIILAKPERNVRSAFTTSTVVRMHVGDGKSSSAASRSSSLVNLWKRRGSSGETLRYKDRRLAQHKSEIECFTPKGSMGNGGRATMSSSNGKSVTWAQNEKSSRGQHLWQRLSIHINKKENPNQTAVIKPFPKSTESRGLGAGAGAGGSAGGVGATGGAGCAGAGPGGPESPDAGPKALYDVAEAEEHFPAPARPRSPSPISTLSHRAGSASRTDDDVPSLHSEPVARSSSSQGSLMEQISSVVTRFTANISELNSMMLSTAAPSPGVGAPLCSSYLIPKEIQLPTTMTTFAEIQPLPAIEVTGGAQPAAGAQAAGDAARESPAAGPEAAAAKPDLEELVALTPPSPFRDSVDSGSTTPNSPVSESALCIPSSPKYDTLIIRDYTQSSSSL

SMILES	inhibition
COc1ccc(S(=O)(=O)c2cnc3cc(Cl)ccc3c2N2CCC(C)CC2)cc1Cl	93%
Cc1ccc2ncc(S(=O)(=O)c3ccc(C#N)cc3)c(N3CCOCC3)c2c1	48%
Cc1ccc(S(=O)(=O)c2cnc3cc(Cl)ccc3c2N2CCOCC2)cc1Cl	87%
Cc1ccc(S(=O)(=O)c2cnc3cc(F)ccc3c2N2CCOCC2)cc1Cl	84%
CC1CCN(c2c(S(=O)(=O)c3cccc(C#N)c3)cnc3cc(F)ccc23)CC1	92 to 92.4%
COc1ccc2ncc(S(=O)(=O)c3ccc(F)cc3)c(N3CCOCC3)c2c1	7%
Cc1ccc(S(=O)(=O)c2cnc3ccc(F)cc3c2N2CCOCC2)cc1Cl	69%
Cc1ccc2ncc(S(=O)(=O)c3cc(Cl)cc(Cl)c3)c(N3CCC(C)CC3)c2c1	75%
COCC1CCN(c2c(S(=O)(=O)c3ccc(F)cc3)cnc3cc(F)ccc23)CC1	76.1%
O=S(=O)(c1cc(F)cc(F)c1)c1cnc2cc(F)ccc2c1N1CCSCC1	78.4%
COc1cccc(S(=O)(=O)c2cnc3ccc(C)cc3c2N2CCOCC2)c1	65%
Cc1ccc(S(=O)(=O)c2cnc3ccc(F)cc3c2N2CCC(C)CC2)cc1	91%
CC1CCN(c2c(S(=O)(=O)c3ccc(Cl)cc3)cnc3cc(Cl)ccc23)CC1	91%
COc1cccc(S(=O)(=O)c2cnc3ccc(F)cc3c2N2CCOCC2)c1	41%
Cc1ccc2ncc(S(=O)(=O)c3ccc(Cl)cc3)c(N3CCC(C)CC3)c2c1	79%
COc1ccc(S(=O)(=O)c2cnc3ccc(Cl)cc3c2N2CCC(C)CC2)cc1Cl	46%
O=S(=O)(c1ccccc1)c1cnc2ccc(F)cc2c1N1CCOCC1	81%
NC(=O)C1CCN(c2c(S(=O)(=O)c3ccccc3)cnc3ccccc23)CC1	24.8%
CCN1CCN(c2c(S(=O)(=O)c3ccccc3)cnc3ccccc23)CC1	1.7%
CC1CCN(c2c(S(=O)(=O)c3ccc(F)c(F)c3)cnc3c(F)cccc23)CC1	93%
O=S(=O)(c1ccc(F)cc1)c1cnc2cc(F)ccc2c1N1CCSCC1	62.7%

SMILES	inhibition
Cc1ccc(S(=O)(=O)c2cnc3ccc(F)cc3c2N2CCC(C)CC2)cc1C	92%
CC1CCN(c2c(S(=O)(=O)c3cccc(F)c3)cnc3cc(Cl)ccc23)CC1	5.6 to 96%
Cc1cc(C)cc(S(=O)(=O)c2cnc3ccc(C)cc3c2N2CCOCC2)c1	47%
COc1ccc(S(=O)(=O)c2cnc3ccc(C)cc3c2N2CCOCC2)cc1Cl	58%
Cc1ccc2ncc(S(=O)(=O)c3ccc(Cl)cc3)c(N3CCOCC3)c2c1	89%
Cc1ccc(S(=O)(=O)c2cnc3ccc(F)cc3c2N2CCC(C)CC2)cc1F	86%
CC1CCN(c2c(S(=O)(=O)c3ccc(C#N)cc3)cnc3ccc(Cl)cc23)CC1	31%
COc1ccc(S(=O)(=O)c2cnc3ccc(F)cc3c2N2CCOCC2)cc1OC	-5%
COc1ccc2ncc(S(=O)(=O)c3ccc(F)cc3)c(N3CCC(C)CC3)c2c1	27%
COc1cccc(S(=O)(=O)c2cnc3ccc(OC)cc3c2N2CCOCC2)c1	20%
O=S(=O)(c1ccc(Cl)c(Cl)c1)c1cnc2c(F)cccc2c1N1CCOCC1	86%
Cc1ccc(S(=O)(=O)c2cnc3ccc(C)cc3c2N2CCOCC2)cc1	66%
Cc1ccc(S(=O)(=O)c2cnc3cc(Cl)ccc3c2N2CCC(C)CC2)cc1F	85%
O=S(=O)(c1ccc(F)c(Cl)c1)c1cnc2cc(Cl)ccc2c1N1CCOCC1	83%
O=S(=O)(c1ccc(F)cc1)c1cnc2cc(Cl)ccc2c1N1CCOCC1	14%
Cc1ccc(S(=O)(=O)c2cnc3cc(Cl)ccc3c2N2CCOCC2)cc1	12%
COc1ccc2ncc(S(=O)(=O)c3ccccc3)c(N3CCC(C)CC3)c2c1	64%
Cc1ccc(S(=O)(=O)c2cnc3ccc(C)cc3c2N2CCC(C)CC2)cc1	82%
CC1CCN(c2c(S(=O)(=O)c3cc(Cl)cc(Cl)c3)cnc3cc(F)ccc23)CC1	87%
O=S(=O)(c1ccc(F)cc1)c1cnc2ccc(Cl)cc2c1N1CCOCC1	6%

From ChEMBL document CHEMBL4052615, “Discovery of 4-amino-3-arylsulfoquinolines, a novel non-acetylenic chemotype of metabotropic glutamate 5 (mGlu5) receptor negative allosteric modulators” (Eur J Med Chem, 2017)
